# Shown are actives, neighbours in structure and some others; about 1.2% of the full set was active somewhere.
# Rce1 inhib = blocks yeast Ras-converting enzyme; AID 2563; calls only; yeast membranes, quenched prenylated peptide cleavage fluorescence; actives 0.27% (n = 290,000); Q03530;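 active means fall in fluorescence gain of 50% or more versus controls, with final raw signal at or below 3038400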;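 further: plate controls were neutral control wells for no effect and wells lacking membranes for full effect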
# proCasp3 act = procaspase-3 (human) activation | P42574 | recombinant procaspase-3 D3A, Ac-DEVD-pNA absorbance 405 nm | activation, % at 8.5 µM | actives 0.11% (n = 330,000) | AID 463141;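 active means activation above the mean of all tested compounds plus 3 SD, cut at about 21% in these data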;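 further: 0% = DMSO alone and 100% = DMSO wells spiked with extra 5 µM PC-3 D3A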
# Target sequence (P42574 whole entry D9A/D28A/D175A): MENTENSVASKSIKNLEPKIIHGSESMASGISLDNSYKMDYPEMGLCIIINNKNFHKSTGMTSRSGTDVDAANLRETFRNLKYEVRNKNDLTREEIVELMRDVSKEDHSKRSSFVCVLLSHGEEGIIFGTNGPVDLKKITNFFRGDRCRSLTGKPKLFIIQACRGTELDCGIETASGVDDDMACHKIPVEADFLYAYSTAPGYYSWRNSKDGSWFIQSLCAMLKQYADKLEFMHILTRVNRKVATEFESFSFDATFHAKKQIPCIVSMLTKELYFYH
#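 Assay system: Procaspase-3 D3A mutant, all three cleavage aspartates alanine. Buffer or medium: Zinc-free HEPES saline buffer with Triton X-100. Times: 1 h compound preincubation, 2 h substrate hydrolysis at 25 °C. Measured by: 405 nm absorbance of p-nitroaniline, reads at 0 and 120 min. Read-out basis: percent activation relative to control range. Replicates: singlicate.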
# p-CIP stab down = lowers stability of the mouse p/CIP coactivator protein | decrease of EGFP signal, % at 10 µM | Q05BA5 | actives 0.01% (n = 290,000) | F442A p/CIP-EGFP cells, EGFP fluorescence, 16 h;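 active means EGFP signal decrease of at least 30% at 10 µM or well 3 SD below plate mean, unless failing retest; inactive means the rest, including hits failing retest or dose response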
# proCasp7 act = counter-screen: procaspase-7 (human) activation. recombinant procaspase-7, Ac-DEVD-pNA absorbance 405 nm; D23A/D198A/D206A triple mutant, cannot self-cleave; scale: DMSO 0, 5 µM enzyme 100. activation, % at 8.5 µM. actives 0.093% (n = 330,000);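 active means percent activation above the screen-wide mean plus 3 SD, cut at about 25% in these data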
#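 System: Uncleavable procaspase-7 mutant enzyme; Amount: 2 µM procaspase-7 mutant as dispensed; Schedule: 1 h compound preincubation, 2 h substrate cleavage, 25 °C; Measured by: 405 nm absorbance of p-nitroaniline; Evaluation: percent activation from buffer-corrected 0–120 min absorbance change; Control set: low DMSO alone, high DMSO plus 5 µM PC-7.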
# FXN GAA850 act = activators of GAA850 frataxin (FXN) promoter. HEK293 lucGAA850 FXN promoter luciferase reporter, 24 h; percent of 10 µM SAHA response. actives 0.56% (n = 360,000). activation, % at 6 µM. AID 540364;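 active means activation above the average of all compounds screened plus 3 SD, cutoff fixed separately per campaign, cut at about 7.5% in these data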;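 further: 0% = DMSO wells and 100% = 10 µM SAHA wells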
# Hep lipid drop = modulators of hepatic lipid droplet formation | AML12 mouse hepatocytes, oleate lipid droplets, BODIPY imaging | inhibition, % at 6.5 µM | actives 0.4% (n = 240,000) | AID 1656;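 active means lipid droplet intensity inhibited by at least 50%, with more than 500 cells counted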
#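 Material – AML12 mouse liver cells · Also added – oleate loading, 100 µM · Compound dosing – 6.5 µM single-point dosing · Times – overnight treatment with compound plus oleate · Measured by – fluorescence imaging, 20x objective, two fields per well · Read-out – percent inhibition of filter-corrected integrated lipid droplet intensity per well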
# GAA30 FXN cntr = counter-screen for GAA850 frataxin promoter activators: GAA30 promoter activation; shares compounds with FXN GAA850 act; HEK293 lucGAA30 FXN promoter luciferase, 24 h; DMSO = 0%, 5 µM ipriflavone = 100%; activation, % at 6 µM; actives 66% (n = 1,900); AID 588350;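 active means mean activation above the mean of solvent-only control wells plus 3 SD, cut at about 22% in these data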;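 further: counterscreen of GAA850 promoter hits where activity marks nonselective or luminescence artifacts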
# GAA850 confirm = confirmation of GAA850 frataxin (FXN) promoter activators; actives 86% (n = 1,900); HEK293 lucGAA850 FXN promoter luciferase reporter, 24 h; 100% = activation by SAHA; shares compounds with FXN GAA850 act; AID 588351; activation, % at 6 µM;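 active means mean activation above a set limit taken from the primary screen, cut at about 8% in these data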;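 further: 0% = DMSO wells and 100% = 10 µM SAHA wells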
# * hit, by the source's call; i = inactive; · = no result shown.
SMILES,Rce1 inhib,proCasp3 act,p-CIP stab down,proCasp7 act,FXN GAA850 act,Hep lipid drop,GAA30 FXN cntr,GAA850 confirm
COc1ccc([C@@H]2[C@@H]3C(=O)N(C(C)(C)C)C(=O)[C@@H]3[C@]3(C)C(=O)N(c4cccc(Br)c4)C(=O)N23)cc1,i,-5,1,1,11*,7,10,7
CC(Oc1ccc2c(-c3ccccc3)cc(=O)oc2c1)C(=O)NCCCn1ccnc1 (centres undefined),·,2,-3,4,8.7*,-20,7,5
CCCc1nnc2n1N=C(c1ccc(OC)c(OC)c1)CS2,i,9,6,8,12*,13,35*,13*
COC(=O)c1cc(-c2ccc(Br)cc2)on1,i,7,-6,1,2,·,·,·
Cc1cnn(CCC(=O)NNC(=S)Nc2ccc(F)cc2)c1,i,-1,-9,1,-1,·,·,·
CC(=O)c1ccc2c(c1)N(Cc1ccccc1Cl)C(=O)C(C)S2 (centres undefined),·,·,·,·,2,·,·,·
COc1ccccc1NC(=O)Cn1cnc2sc(C(=O)Nc3cc(OC)c(OC)c(OC)c3)c(C)c2c1=O,i,3,0,-1,-1,7,·,·
COc1ccc(NC(=O)CSCC(=O)N2CCN(C(=O)c3ccco3)CC2)cc1,·,-1,·,-1,2,·,·,·
O=C1N/C(=C/c2ccc(N3CCOCC3)o2)C(=O)N1c1ccccc1,·,-17,-15,-19,11*,6,54*,19*
CN(C)c1ccc(-c2nnn(Cc3ccccc3Br)n2)cc1,i,-2,2,6,12*,·,70*,26*
CCc1ccc(NC(=O)CNC(=O)[C@@H]2Cc3ccccc3CN2)cc1,i,-3,-4,1,0,3,·,·
Cc1ccc(/C=C/C(=O)NC2CCCCCCC2)o1,i,-26,-8,-19,11*,1,99*,49*
COc1ccc(-c2nnc(SCC(=O)N3CCOCC3)o2)cc1,i,-7,-9,8,7.7*,·,101*,30*
Cc1ccc(C(=O)c2sc3nc4c(cc3c2N)CCC4)cc1,i,-1,-3,7,8.4*,-8,100*,41*
CCOc1ccc(C2C(C(=O)c3ccc(C)o3)=C(O)C(=O)N2c2nc(C)c(C(=O)OC)s2)cc1 (centres undefined),i,-26,0,-62,7.6*,11,33*,18*
COc1cc2c(cc1OC)C(c1ccc3c(c1)Cc1ccccc1-3)OC(=O)C2 (centres undefined),·,·,·,·,2,·,·,·
CCS(=O)(=O)Nc1c(C(=O)OC)[nH]c2ccccc12,i,-5,-4,-1,0,·,·,·
O=C(CNC(=O)c1ccc2c(c1)OCCO2)N=Nc1c(O)[nH]c2ccccc12,i,6,-8,-5,1,3,·,·
CCS(=O)(=O)N1Cc2ccccc2CC1C(=O)Nc1ccc(F)cc1 (centres undefined),i,0,-20,2,3,20,·,·
C/C(=N\NC(=O)COc1ccc(C(C)(C)C)cc1)c1ccc(-n2ccnc2)cc1,i,3,-1,-1,8.5*,-1,94*,22*
CCOc1ccc(CN(C)C(=O)CNC(=O)c2ccccc2)cc1,i,1,-13,7,2,18,·,·
CC(=O)c1ccc(Nc2nc(C(N)COCc3ccccc3)cs2)cc1 (centres undefined),·,·,·,·,-2,·,·,·
COc1cc(/C=C(\C#N)c2nc3ccccc3[nH]2)ccc1OC(=O)c1ccco1,i,-1,-119,-17,7.8*,19,119*,35*

# Bioassay records from PubChem BioAssay.
